In ChEMBL document CHEMBL1909509, “Mepyramine-JNJ7777120-hybrid compounds show high affinity to hH(1)R, but low affinity to hH(4)R” (Bioorg Med Chem Lett, 2011):
pEC50, pKi: −log10 of the molar value. Calls of active or inactive are those of the source. No cut-off for these calls is given here.

Key:
Histamine H4 receptor [1] = target: T1, Histamine H4 receptor (Homo sapiens, UniProt Q9H3N8); assay: Displacement of [3H]histamine from human H4R expressed in Sf9 cells co-expressing RGS19, Galphai2 and Gbeta1gamma2 after 60 mins by liquid scintillation counting
Histamine H1 receptor [2] = target: Histamine H1 receptor (Cavia porcellus, UniProt P31389); assay: Antagonist activity at H1R in guinea pig ileum assessed as inhibition of histamine-induced muscle contraction after 15 mins; type: functional, tissue-based; conditions: read-out: pA2 (converted)
Sequence of Histamine H1 receptor (Cavia porcellus, UniProt P31389) (P31389 whole entry): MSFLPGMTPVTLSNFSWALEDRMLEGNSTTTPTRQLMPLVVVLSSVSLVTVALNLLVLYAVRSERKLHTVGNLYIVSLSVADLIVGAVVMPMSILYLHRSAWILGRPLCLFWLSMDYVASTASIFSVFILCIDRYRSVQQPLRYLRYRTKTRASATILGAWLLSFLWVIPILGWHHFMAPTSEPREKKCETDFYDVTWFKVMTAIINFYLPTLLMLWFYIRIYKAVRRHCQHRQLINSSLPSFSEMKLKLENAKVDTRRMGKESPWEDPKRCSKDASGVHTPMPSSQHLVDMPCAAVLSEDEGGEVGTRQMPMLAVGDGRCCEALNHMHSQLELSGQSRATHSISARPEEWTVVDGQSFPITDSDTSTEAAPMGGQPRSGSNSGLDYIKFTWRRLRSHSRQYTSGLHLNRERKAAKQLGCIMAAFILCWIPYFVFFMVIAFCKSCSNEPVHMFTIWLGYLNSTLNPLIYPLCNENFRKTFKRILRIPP

[3] = target: Histamine H1 receptor (Cavia porcellus) (UniProt P31389); assay: Partial agonist activity at H1R in guinea pig ileum assessed as inhibition of histamine-induced muscle contraction after 15 mins; type: functional, tissue-based
Sequence of Histamine H1 receptor (Cavia porcellus) (P31389 whole entry): as above
Summary of the method: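 Isolated guinea-pig ileum, contraction induced by histamine; test ligand incubated 15 min before the histamine response.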

Histamine H1 receptor [4] = target: Histamine H1 receptor (Homo sapiens, UniProt P35367); assay: biochemical; type: cell-based, Sf9
Sequence of Histamine H1 receptor (Homo sapiens, UniProt P35367) (P35367 whole entry): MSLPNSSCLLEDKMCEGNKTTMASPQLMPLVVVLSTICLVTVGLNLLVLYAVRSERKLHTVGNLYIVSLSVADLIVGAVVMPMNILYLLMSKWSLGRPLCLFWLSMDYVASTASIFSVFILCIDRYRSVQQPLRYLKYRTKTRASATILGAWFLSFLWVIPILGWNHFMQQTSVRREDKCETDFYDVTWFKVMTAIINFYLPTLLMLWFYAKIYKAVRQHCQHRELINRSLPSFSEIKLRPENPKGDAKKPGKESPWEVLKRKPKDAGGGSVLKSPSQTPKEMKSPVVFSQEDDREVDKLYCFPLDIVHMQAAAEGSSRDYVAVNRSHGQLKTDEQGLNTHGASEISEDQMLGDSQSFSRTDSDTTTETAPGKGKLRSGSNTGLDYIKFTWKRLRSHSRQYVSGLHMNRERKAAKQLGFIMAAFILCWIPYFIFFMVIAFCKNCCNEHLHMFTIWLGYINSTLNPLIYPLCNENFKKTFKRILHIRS

Histamine H4 receptor [5] = target: T1, Histamine H4 receptor; assay: Partial agonist activity at human H4R expressed in Sf9 cells co-expressing RGS19, Galphai2 and Gbeta1gamma2 assessed as stimulation of [35S]GTPgammaS binding relative to histamine; type: functional
Histamine H4 receptor [6] = target: T1, Histamine H4 receptor; assay: Partial agonist activity at human H4R expressed in Sf9 cells co-expressing RGS19, Galphai2 and Gbeta1gamma2 assessed as stimulation of [35S]GTPgammaS binding; type: functional
Histamine H4 receptor [7] = target: T1, Histamine H4 receptor; assay: Inverse agonist activity at human H4R expressed in Sf9 cells co-expressing RGS19, Galphai2 and Gbeta1gamma2 assessed as […] of [35S]GTPgammaS binding relative to histamine; type: functional
Histamine H4 receptor [8] = target: T1, Histamine H4 receptor; assay: Inverse agonist activity at human H4R expressed in Sf9 cells co-expressing RGS19, Galphai2 and Gbeta1gamma2 assessed as […] of [35S]GTPgammaS binding; type: functional

| Compound | pKi (Histamine H4 receptor [1]) | Kb (Histamine H1 receptor [2]) [nM] | inhibition [3] | pKi (Histamine H1 receptor [4]) | Emax (Histamine H4 receptor [5]) [%] | pEC50 (Histamine H4 receptor [6]) | Emax (Histamine H4 receptor [7]) [%] | pEC50 (Histamine H4 receptor [8]) |
| --- | --- | --- | --- | --- | --- | --- | --- | --- |
| COc1ccc(CN(CCN2CCN(C(=O)c3nc4ccccc4[nH]3)CC2)c2ccccn2)cc1 | 4.65 | 7.24 | inactive | 6.22 |  |  |  |  |
| COc1ccc(CN(CCN(C)CC(C)Nc2ccc3[nH]c(C(=O)N4CCN(C)CC4)cc3c2)c2ccccn2)cc1 (racemic) | 4.85 | 12.6 | inactive | 6.67 |  |  |  |  |
| O=C(c1cc2ccccc2[nH]1)N1CCN(CCOC(c2ccccc2)c2ccccc2)CC1 | 4.75 |  | inactive | 6.65 |  |  |  |  |
| O=C(c1cc2ccccc2[nH]1)N1CCN(CCN2CCC(Nc3nc4ccccc4n3Cc3ccc(F)cc3)CC2)CC1 | 4.98 |  |  | 8.26 |  |  |  |  |
| COc1ccc(CCN2CCC(Nc3nc4ccccc4n3Cc3ccc(F)cc3)CC2)cc1 [ASTEMIZOLE] | 5.10 |  |  |  |  |  |  |  |
| COc1ccc(CN(CCN[C@H]2CCN(C(=O)c3cc4ccccc4[nH]3)C2)c2ccccn2)cc1 | 4.56 | 8.51 | inactive | 6.34 |  |  |  |  |
| COc1ccc(CN(CCN2CCN(C(=O)c3cc4cc(Cl)ccc4[nH]3)CC2)c2ccccn2)cc1 | 4.80 | 20.4 | inactive | 6.11 |  |  |  |  |

Next, values leading:

| pKi (Histamine H4 receptor [1]) | Kb (Histamine H1 receptor [2]) [nM] | inhibition [3] | pKi (Histamine H1 receptor [4]) | Emax (Histamine H4 receptor [5]) [%] | pEC50 (Histamine H4 receptor [6]) | Emax (Histamine H4 receptor [7]) [%] | pEC50 (Histamine H4 receptor [8]) | Compound |
| --- | --- | --- | --- | --- | --- | --- | --- | --- |
| 5.23 | 10.7 | inactive | 6.77 | 88 | 3.98 |  |  | COc1ccc(CN(CCN2CCN(C(=O)c3cc4ccccc4[nH]3)CC2)c2ccccn2)cc1 |
| 6.54 |  |  |  |  |  |  |  | CN1CCN(C(=O)c2nc3ccccc3[nH]2)CC1 |
| 5.05 | 4.9 | inactive | 8.15 |  |  | < -1 | < 4.00 | COc1ccc(CN(CCN(C)CCN2CCN(C(=O)c3cc4ccccc4[nH]3)CC2)c2ccccn2)cc1 |
| 5.17 | 7.59 | inactive | 7.00 |  |  |  |  | COc1ccc(CN(CCN(C)CCN2CCN(C(=O)c3cc4cc(Cl)ccc4[nH]3)CC2)c2ccccn2)cc1 |
